From ChEMBL document CHEMBL2040750, “Hybrids of ravuconazole: synthesis and biological evaluation” (2012)
Values after ≈ are worked out from the molar mass of the structure shown. Active and inactive are the calls of the source. The calls are words filed in the database; no cut-off is given here.

Tests used:
Format in all cases: functional
Aspergillus niger [1] = test: Antifungal activity Aspergillus niger NCIM 545 after 24 to 72 hrs by NCCLS method
Summary of the method: (§1)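 Broth microdilution MIC per NCCLS. Compounds dissolved in DMSO, serially diluted in growth medium, incubated at 37 °C. Read at 24 h for bacteria and 24–72 h for fungi. MIC90 taken as the first well with about 90% growth reduction relative to the drug-free well.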

Bacillus subtilis [2] = test: Antibacterial activity Bacillus subtilis NCIM 2250 after 24 hrs by NCCLS method; summary of the method: as §1
Escherichia coli [3] = test: Antibacterial activity Escherichia coli NCIM 2109 after 24 hrs by NCCLS method; summary of the method: as §1
Pseudomonas aeruginosa [4] = test: Antibacterial activity Pseudomonas aeruginosa NCIM 2036 after 24 hrs by NCCLS method; summary of the method: as §1
Candida albicans [5] = test: Antifungal activity Candida albicans NCIM 3471 at 100 ug/disc by agar-well diffusion assay; settings: for zone of inhibition at 100 µg/disc: read-out: DIZ
Summary of the method: (§2)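 Agar-well diffusion screen against standard strains. Zone of inhibition is the read-out. Chloramphenicol, nystatin and ravuconazole were run as positive controls.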

Staphylococcus aureus [6] = test: Antibacterial activity Staphylococcus aureus NCIM 2079 after 24 hrs by NCCLS method; summary of the method: as §1
Escherichia coli [7] = test: Antibacterial activity Escherichia coli NCIM 2109 at 100 ug/disc by agar-well diffusion assay; settings: for zone of inhibition at 100 µg/disc: read-out: DIZ; summary of the method: as §2
Candida albicans [8] = test: Antifungal activity Candida albicans NCIM 3471 after 24 to 72 hrs by NCCLS method; summary of the method: as §1
Aspergillus niger [9] = test: Antifungal activity Aspergillus niger NCIM 545 at 100 ug/disc by agar-well diffusion assay; settings: for zone of inhibition at 100 µg/disc: read-out: DIZ; summary of the method: as §2
Bacillus subtilis [10] = test: Antibacterial activity Bacillus subtilis NCIM 2250 at 100 ug/disc by agar-well diffusion assay; settings: for zone of inhibition at 100 µg/disc: read-out: DIZ; summary of the method: as §2
Staphylococcus aureus [11] = test: Antibacterial activity Staphylococcus aureus NCIM 2079 at 100 ug/disc by agar-well diffusion assay; settings: for zone of inhibition at 100 µg/disc: read-out: DIZ; summary of the method: as §2
Pseudomonas aeruginosa [12] = test: Antibacterial activity Pseudomonas aeruginosa NCIM 2036 at 100 ug/disc by agar-well diffusion assay; settings: for zone of inhibition at 100 µg/disc: read-out: DIZ; summary of the method: as §2

SMILES	MIC (Aspergillus niger [1])	MIC (Bacillus subtilis [2])	MIC (Escherichia coli [3])	MIC (Pseudomonas aeruginosa [4])	zone of inhibition at 100 µg/disc (Candida albicans [5]) [mm]	MIC (Staphylococcus aureus [6])	zone of inhibition at 100 µg/disc (Escherichia coli [7]) [mm]	MIC (Candida albicans [8])	zone of inhibition at 100 µg/disc (Aspergillus niger [9]) [mm]	diameter of the inhibition zone (DIZ) (Bacillus subtilis [10])	diameter of the inhibition zone (DIZ) (Staphylococcus aureus [11])	diameter of the inhibition zone (DIZ) (Pseudomonas aeruginosa [12])	MIC (Bacillus subtilis [2]; NCIM 2250, 24 h) [µg/mL]	diameter of the inhibition zone (DIZ) (Escherichia coli [7])	zone of inhibition at 100 µg/disc (Bacillus subtilis [10]) [mm]	MIC (Escherichia coli [3]; NCIM 2109, 24 h) [µg/mL]	MIC (Pseudomonas aeruginosa [4]; NCIM 2036, 24 h) [µg/mL]	MIC (Staphylococcus aureus [6]; NCIM 2079, 24 h) [µg/mL]	zone of inhibition at 100 µg/disc (Pseudomonas aeruginosa [12]) [mm]	diameter of the inhibition zone (DIZ) (Candida albicans [5])	also measured
FC(F)(F)c1cc(/C(Cn2cncn2)=N\Nc2nc(-c3cc(C(F)(F)F)cc(C(F)(F)F)c3)cs2)cc(C(F)(F)F)c1	32 µg/mL (≈ 50.6 µM)	inactive	inactive	inactive	11.7	inactive	13.1	64 µg/mL (≈ 101 µM)	15.2	inactive	inactive	inactive	–	–	–	–	–	–	–	–	–
O=[N+]([O-])c1ccc(/C(Cn2cncn2)=N\Nc2nc(-c3ccc(F)cc3)cs2)cc1	> 64 µg/mL	–	inactive	inactive	11.2	inactive	–	> 64 µg/mL	14.4	–	inactive	inactive	> 64	inactive	11.3	–	–	–	–	–	–
Clc1ccc(/C(Cn2cncn2)=N\Nc2nc(-c3ccc(Cl)cc3)cs2)cc1	32 µg/mL (≈ 74.5 µM)	inactive	–	–	20.4	–	9.65	32 µg/mL (≈ 74.5 µM)	19.5	inactive	–	–	–	–	–	> 64	16 (≈ 37.3 µM)	64 (≈ 149 µM)	28.9	–	zone of inhibition at 100 µg/disc (Staphylococcus aureus [11]): 18.8 mm
Fc1ccc(-c2csc(N/N=C(/Cn3cncn3)c3ccc(Cl)cc3)n2)cc1	32 µg/mL (≈ 77.5 µM)	–	–	inactive	19.1	–	13.9	32 µg/mL (≈ 77.5 µM)	18.8	–	–	inactive	64 (≈ 155 µM)	–	16.8	> 64	–	32 (≈ 77.5 µM)	–	–	zone of inhibition at 100 µg/disc (Staphylococcus aureus [11]): 25.7 mm
Fc1ccc(/C(Cn2cncn2)=N\Nc2nc(-c3ccc(Br)cc3)cs2)cc1	64 µg/mL (≈ 140 µM)	inactive	–	–	14.8	inactive	–	64 µg/mL (≈ 140 µM)	15.8	inactive	inactive	–	–	inactive	–	64 (≈ 140 µM)	32 (≈ 70 µM)	–	18.2	–	–
Fc1ccc(-c2csc(N/N=C(/Cn3cncn3)c3ccc(Br)cc3)n2)cc1	> 64 µg/mL	–	inactive	inactive	14.4	–	–	64 µg/mL (≈ 140 µM)	11.9	–	–	inactive	32 (≈ 70 µM)	inactive	20.3	–	–	64 (≈ 140 µM)	–	–	zone of inhibition at 100 µg/disc (Staphylococcus aureus [11]): 15.5 mm
Fc1ccc(/C(Cn2cncn2)=N\Nc2nc(-c3cc(C(F)(F)F)cc(C(F)(F)F)c3)cs2)cc1	64 µg/mL (≈ 124 µM)	inactive	–	–	–	inactive	14.9	inactive	13.8	inactive	inactive	–	–	–	–	> 64	32 (≈ 62.2 µM)	–	23.9	inactive	–
FC(F)(F)c1cc(/C(Cn2cncn2)=N\Nc2nc(-c3ccc(Br)cc3)cs2)cc(C(F)(F)F)c1	inactive	–	–	–	–	inactive	17	inactive	–	–	inactive	–	> 64	–	10.1	> 64	32 (≈ 55.6 µM)	–	20.4	inactive	diameter of the inhibition zone (DIZ) (Aspergillus niger [9]): inactive
O=[N+]([O-])c1ccc(-c2csc(N/N=C(/Cn3cncn3)c3ccc(Br)cc3)n2)cc1	inactive	inactive	–	inactive	–	inactive	14	inactive	–	inactive	inactive	inactive	–	–	–	> 64	–	–	–	inactive	diameter of the inhibition zone (DIZ) (Aspergillus niger [9]): inactive
Fc1ccc(-c2csc(N/N=C(/Cn3cncn3)c3cc(C(F)(F)F)cc(C(F)(F)F)c3)n2)cc1	32 µg/mL (≈ 62.2 µM)	–	inactive	–	19.4	–	–	> 64 µg/mL	17.3	–	–	–	> 64	inactive	9.77	–	16 (≈ 31.1 µM)	64 (≈ 124 µM)	22.9	–	zone of inhibition at 100 µg/disc (Staphylococcus aureus [11]): 21.2 mm
O=[N+]([O-])c1ccc(/C(Cn2cncn2)=N\Nc2nc(-c3ccc(Br)cc3)cs2)cc1	inactive	inactive	–	–	–	inactive	11	inactive	–	inactive	inactive	–	–	–	–	> 64	64 (≈ 132 µM)	–	19.8	inactive	diameter of the inhibition zone (DIZ) (Aspergillus niger [9]): inactive
O=[N+]([O-])c1ccc(-c2csc(N/N=C(/Cn3cncn3)c3ccc(F)cc3)n2)cc1	> 64 µg/mL	inactive	–	inactive	–	inactive	10.9	inactive	9.44	inactive	inactive	inactive	–	–	–	> 64	–	–	–	inactive	–
O=[N+]([O-])c1ccc(/C(Cn2cncn2)=N\Nc2nc(-c3ccc(Cl)cc3)cs2)cc1	inactive	–	inactive	inactive	–	–	–	inactive	–	–	–	inactive	64 (≈ 145 µM)	inactive	15.8	–	–	> 64	–	inactive	diameter of the inhibition zone (DIZ) (Aspergillus niger [9]): inactive; zone of inhibition at 100 µg/disc (Staphylococcus aureus [11]): 14.2 mm
